Measured values published in ChEMBL document CHEMBL1126260, “Thromboxane receptor antagonism combined with thromboxane synthase inhibition. 2. Synthesis and biological activity of 8-(benzenesulfonamido)-7-(3-pyridinyl)octaonic acid and related compounds” (J Med Chem, 1992).

Columns and labels:
[1] = Ratio of platelet rich plasma to that of washed platelets
Homo sapiens [2] = species on record: Homo sapiens; assay: Inhibitory activity against U-46,619-induced aggregation of washed human platelets.; type: functional
Summary of the method: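 Aspirin-treated, washed human platelets stimulated with U 46619 (stable PGH₂/TxA₂ mimic); aggregation inhibition measured; IC50.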

Homo sapiens [3] = species on record: Homo sapiens; assay: Antagonist activity against U-46,619-induced aggregation of platelet rich plasma (PRP); type: functional
Summary of the method: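 Human platelet-rich plasma stimulated with U 46619; aggregation inhibition measured; IC50.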

Thromboxane-A synthase = target: T1, Thromboxane-A synthase (Homo sapiens, UniProt P24557); assay: Inhibitory activity against human Thromboxane A2 synthase
T1 sequence (P24557 whole entry): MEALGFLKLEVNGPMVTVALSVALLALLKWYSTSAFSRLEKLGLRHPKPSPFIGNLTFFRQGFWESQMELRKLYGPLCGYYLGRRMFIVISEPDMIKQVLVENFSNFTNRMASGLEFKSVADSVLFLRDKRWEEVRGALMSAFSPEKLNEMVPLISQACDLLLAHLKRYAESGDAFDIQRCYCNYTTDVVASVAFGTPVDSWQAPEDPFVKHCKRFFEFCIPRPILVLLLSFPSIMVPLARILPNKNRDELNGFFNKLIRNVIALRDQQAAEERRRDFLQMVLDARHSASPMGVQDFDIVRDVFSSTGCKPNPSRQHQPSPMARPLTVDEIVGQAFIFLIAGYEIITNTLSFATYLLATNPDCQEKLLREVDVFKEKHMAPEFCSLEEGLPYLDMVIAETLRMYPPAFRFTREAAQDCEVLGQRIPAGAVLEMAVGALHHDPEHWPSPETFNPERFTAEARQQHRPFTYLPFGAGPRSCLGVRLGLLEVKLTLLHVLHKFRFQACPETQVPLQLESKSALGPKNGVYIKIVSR
Summary of the method: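 Human platelet microsomal preparation incubated with (14C)arachidonic acid; thromboxane synthase inhibition read as reduced TxB₂ formation; IC50.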

Oryctolagus cuniculus [4] = species on record: Oryctolagus cuniculus; assay: Antagonist activity against contraction of rabbit aortic strips; (agonist activity was observed at 10e-5-10e-7M); type: functional, Aorta
Summary of the method: (§1)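 Thoracic aorta segments (~3 cm) from anesthetized male New Zealand rabbits (1.4–2.4 kg), cleaned of fat; 2.0 g preload, 1 h equilibration. Contraction evoked by U 46619 (3 × 10⁻⁹ M) to plateau (20 min), then washed back to baseline. IC50 from a single determination.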

Oryctolagus cuniculus [5] = species on record: Oryctolagus cuniculus; assay: Antagonist activity against contraction of rabbit aortic strips; type: functional; conditions: Aorta
Summary of the method: as §1

| Structure (SMILES) | Ratio [1] | IC50 (Homo sapiens [2]) | IC50 (Homo sapiens [3]) | IC50 (Thromboxane-A synthase) | IC50 (Oryctolagus cuniculus [4]) | IC50 (Oryctolagus cuniculus [5]) |
| --- | --- | --- | --- | --- | --- | --- |
| O=C(O)COc1ccc(CCNS(=O)(=O)c2ccccc2)cc1 [SULOTROBAN] | 2.6 | 1.5 µM | 4 µM |  |  |  |
| O=C(O)CCCC(CNS(=O)(=O)c1ccc(Cl)cc1)c1cccnc1 (stereo not drawn) |  | > 10 µM |  | 2 µM |  |  |
| NC(=O)CCCCCC(CNS(=O)(=O)c1ccccc1)c1cccnc1 (stereo not drawn) |  | > 10 µM |  | > 10 µM |  |  |
| Cl.O=C(O)CCCCCC(CNS(=O)(=O)c1ccc(Cl)cc1)c1cccnc1 (stereo not drawn) | 30 |  | 0.6 µM |  | Agonist |  |
| O=C(O)CCCCC(CNS(=O)(=O)c1ccc(Cl)cc1)c1cccnc1 (stereo not drawn) |  | 0.08 µM |  | 0.077 µM |  |  |
| Cl.O=C(O)CCCCCCC(CNS(=O)(=O)c1ccc(Cl)cc1)c1cccnc1 (stereo not drawn) | 20 | 0.01 µM | 0.2 µM | 0.24 µM | Agonist |  |
| COc1ccc(S(=O)(=O)NCC(CCCCCC(=O)O)c2cccnc2)cc1 (stereo not drawn) |  | 0.3 µM |  | 0.94 µM |  |  |
| O=C(O)CCCCCC(CNS(=O)(=O)c1ccc([N+](=O)[O-])cc1)c1cccnc1 (stereo not drawn) |  | 0.07 µM |  | 0.12 µM |  |  |
| O=C(O)CCCCCC(CNS(=O)(=O)c1ccccc1)c1cccnc1 (stereo in doubt; 25) |  | 0.25 µM |  | > 10 µM |  |  |
| COC(=O)CCCCCC(CNS(=O)(=O)c1ccccc1)c1cccnc1 (stereo not drawn) |  | > 10 µM |  | > 10 µM |  |  |
| Cc1ccccc1S(=O)(=O)NCC(CCCCCC(=O)O)c1cccnc1 (stereo not drawn) |  | 0.38 µM |  | 0.2 µM |  |  |
| Cl.O=C(O)CCCCCC(CNS(=O)(=O)c1ccccc1)c1cccnc1 (stereo in doubt; 6) | 8.2 | 0.25 µM | 2.1 µM | 0.21 µM |  | 0.4 µM |
| O=C(O)CCCCCC(CNS(=O)(=O)c1ccc(C(=O)O)cc1)c1cccnc1 (stereo not drawn) |  | > 10 µM |  | > 10 µM |  |  |
| CN(CC(CCCCCC(=O)O)c1cccnc1)S(=O)(=O)c1ccc(Cl)cc1 (stereo not drawn) |  | > 10 µM |  | > 10 µM |  |  |
| Cl.O=C(O)CCCCCC(CNS(=O)(=O)c1ccc(Cl)c(Cl)c1)c1cccnc1 (stereo not drawn) | 32 | 0.08 µM | 2.5 µM | 0.04 µM |  | 1 µM |
| Cc1ccc(S(=O)(=O)NCC(CCCCCC(=O)O)c2cccnc2)cc1 (stereo not drawn) |  | 0.2 µM |  | 0.05 µM |  |  |
